Source: PubChem BioAssay
Most compounds without a hit are left out; they make up all but 0.77% or so of the library.
ABCG2 block – blocks JC-1 efflux by human ABCG2 transporter | hit rate 0.1% among 190,000 | AID 1325 | inhibition, % at 6.6 µM | IgMXP3 cells, flow cytometry;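 active = inhibition above 80%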;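 also: 0% = DMSO and 100% = nicardipine control wells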
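Measure – % inhibition of efflux relative to nicardipine and DMSO · Test system – ABCG2 IgMXP3 and barcoded ABCB1 CCRF-Adr cell mix · Control set – nicardipine as high control, DMSO as low control · Compound – one concentration, 6.6 µM final · Signal – flow cytometry of retained JC-1 fluorescence · Timing – 10 min exposure at 25 °C with rotation, no wash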
Furin inhibitor – blocks human furin protease activity. inhibition, % at 20 µM or 30 µM. hit rate 0.061% among 220,000. purified furin, fluorogenic substrate cleavage. P09958; in the data active = inhibition above about 25%
HMGR II inh – blocks class II HMG-CoA reductase of Enterococcus faecalis | purified E. faecalis HMGR, NADPH absorbance 340 nm kinetic | inhibition, % at 10 µM | hit rate 0.41% among 190,000 | AID 1066;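 active = inhibition above a set limit, the median over all tested compounds plus 3 SD, cut at about 9.5% in these data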;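 also: enzyme runs in reverse so mevalonate oxidation gives rising NADPH absorbance; 0% = complete reaction with DMSO and 100% = background rate lacking mevalonate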
ABCB1 block – human ABCB1 inhibition, ABCG2 as counter-screen; P08183; CCRF-Adr cells, JC-1 efflux, flow cytometry; inhibition, % at 6.6 µM; hit rate 0.067% among 190,000; in the data active = inhibition above about 40%;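 also: 0% = vehicle and 100% = reference inhibitor; higher value means more JC-1 retained so stronger ABCB1 efflux block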
Rad51 HR inh – Rad51 (human) homologous recombination inhibition; Q06609; hRad51 DNA strand exchange, fluorescence dequenching; inhibition, % at 10 µM; hit rate 0.085% among 200,000; AID 1385;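 active = inhibition above 40% at the single screening dose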;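 also: 0% = DMSO control wells and 100% = blanks with heterologous ssDNA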
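Material: hRad51 filaments on single-stranded DNA; Reagent: Donor/quencher-labelled 47-bp dsDNA substrate; Compound: 10 µM final, single point; Schedule: 37 °C 15-min filament assembly, 30-min compound preincubation, 15-min exchange; Technique: FRET fluorescence, excitation 485 nm, emission 520 nm; Benchmarks: control wells and blank wells on each plate.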
PERK inh – blocks human PERK kinase | Q9NZJ5 | inhibition, % at 5.6 µM | CHO PERK-DD fusion, SEAP luminescence translation reporter | hit rate 0.17% among 220,000;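 active = inhibition above the mean inhibition of all tested compounds plus 3 SD, set separately per screening campaign, cut at about 2.9% in these data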;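 also: PERK kinase domain activated by AP20187 dimerizer at 100 nM; 0% = DMSO with dimerizer and 100% = rapamycin at 8.4 µM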
Target sequence (Q9NZJ5 whole entry, looked up, the tested form may be a part): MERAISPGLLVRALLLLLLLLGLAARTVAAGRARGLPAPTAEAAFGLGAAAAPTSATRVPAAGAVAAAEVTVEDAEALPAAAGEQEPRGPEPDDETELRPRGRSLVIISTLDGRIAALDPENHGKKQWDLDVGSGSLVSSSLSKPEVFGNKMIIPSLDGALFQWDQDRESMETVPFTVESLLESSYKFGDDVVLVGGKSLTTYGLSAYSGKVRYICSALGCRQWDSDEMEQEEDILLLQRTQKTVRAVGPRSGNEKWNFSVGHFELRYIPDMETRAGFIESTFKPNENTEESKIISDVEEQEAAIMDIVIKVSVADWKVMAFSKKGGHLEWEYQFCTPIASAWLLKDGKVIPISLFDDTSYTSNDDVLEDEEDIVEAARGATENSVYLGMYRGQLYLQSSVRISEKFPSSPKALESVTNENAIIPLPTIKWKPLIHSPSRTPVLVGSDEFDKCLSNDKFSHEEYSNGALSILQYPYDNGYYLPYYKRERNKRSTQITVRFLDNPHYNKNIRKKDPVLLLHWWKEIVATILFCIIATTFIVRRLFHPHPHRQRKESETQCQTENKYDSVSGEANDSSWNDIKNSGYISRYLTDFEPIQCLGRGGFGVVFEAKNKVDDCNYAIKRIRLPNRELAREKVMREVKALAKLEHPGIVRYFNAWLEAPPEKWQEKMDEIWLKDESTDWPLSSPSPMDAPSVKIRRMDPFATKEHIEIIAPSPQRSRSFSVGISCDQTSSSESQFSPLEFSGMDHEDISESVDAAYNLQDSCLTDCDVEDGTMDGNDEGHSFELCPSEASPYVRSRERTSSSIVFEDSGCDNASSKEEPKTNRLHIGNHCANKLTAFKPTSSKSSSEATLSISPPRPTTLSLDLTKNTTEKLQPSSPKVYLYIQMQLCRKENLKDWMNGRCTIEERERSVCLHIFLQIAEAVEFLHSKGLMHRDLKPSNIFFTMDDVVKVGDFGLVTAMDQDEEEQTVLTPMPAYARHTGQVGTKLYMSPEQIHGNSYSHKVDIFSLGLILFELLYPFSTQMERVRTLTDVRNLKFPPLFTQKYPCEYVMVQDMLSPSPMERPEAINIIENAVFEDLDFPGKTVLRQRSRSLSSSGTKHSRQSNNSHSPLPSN
* = called active by the depositor; i = inactive; · = no result shown.

SMILES	ABCG2 block	Furin inhibitor	HMGR II inh	ABCB1 block	Rad51 HR inh	PERK inh
COc1ccc(C[C@H]2COC(=O)[C@@H]2Cc2ccc(OC3OC(CO)C(O)C(O)C3O)c(OC)c2)cc1OC (stereo not given in full)	-2	-21	20*	0	8	1
O=c1cc(CSc2ccc([N+](=O)[O-])cc2)nc2sccn12	2	-11	15*	0	-4	0
COc1ccccc1S(=O)(=O)Cc1ccc(C(=O)NCCN2CCCCCC2)o1	2	-19	10*	0	0	0
COc1cccc(/C=C/C(=O)c2cccc([N+](=O)[O-])c2)c1OC	14	-21	-8	2	80*	0
Cc1cccc(NC(=S)NNC(=O)c2ccco2)c1	4	-14	-4	0	2	3.1*
CCOC(=O)/C(=N\Nc1cc(Cl)ccc1Cl)N1CC(C)OC(C)C1 (stereo not given)	·	-29	·	·	42*	1
Cc1ccc(S(=O)(=O)n2[nH]c(=O)cc2NC(=O)c2cccs2)cc1	1	-15	11*	1	-1	0
Cc1ccc(-n2[nH]c(C)c(/C=C3/C=Nc4ccccc43)c2=O)cc1C	1	-6	-3	0	3	0
Cc1cc(C)c(C#N)c(SCc2nnc(-c3ccccc3[N+](=O)[O-])o2)n1	11	-17	-6	2	·	0
C#CCSc1nnc(CSc2nc3ccccc3s2)n1-c1ccccc1	2	-13	-2	1	-1	-1
COc1ccc(OC)c(C(=O)c2ccc(C(=O)Nc3cccc4ccccc34)cc2)c1	9	-1	-4	1	5	1
O=[N+]([O-])c1ccccc1OCCOCCOc1cccc2cccnc12	9	-20	12*	1	8	-1
CCOc1ccc(NC(=O)CN(C)c2nnnn2-c2ccccc2)cc1OCC	3	-32	-2	1	-2	1
CC(C)CC(=O)NC(=S)Nc1ccc(S(=O)(=O)Nc2nccs2)cc1	-3	-4	4	-1	-5	1
O=C1N/C(=N/O)S/C1=C/c1cccc([N+](=O)[O-])c1	6	-5	-6	0	-3	0
CCN(CC)S(=O)(=O)c1ccc2[nH]c(=O)cc(C(=O)Nc3cccc(C(C)=O)c3)c2c1	-1	-24	-1	0	6	0
O=C(/C=C/c1ccc(Cl)c([N+](=O)[O-])c1)Nc1ccc(N2CCCC2)cc1	0	0	-4	0	55*	0
CCCCNC(=O)c1onc(CCl)c1C(=O)OC	2	-14	·	0	-7	0
COC(=O)c1ccc(OCCOc2ccc(C(=O)OC)cc2)cc1	0	-26	-7	0	-12	3.5*
CC(=O)Nc1ccc(N=Cc2c(O)c(C(=O)Nc3ccccc3)cc3ccccc23)cc1	103*	-16	3	70*	i	1
O=C(CN1C(=O)C2CC=CCC2C1=O)OCCN1C(=O)c2ccccc2C1=O (stereo not given)	1	-18	-4	1	0	1
CCOC(=O)N1CCN(c2cc(NCCO)c([N+](=O)[O-])c3nonc23)CC1	1	-14	13*	1	15	0
S=C(NCc1ccco1)Nc1ccc(Oc2ccccc2)cc1	4	-7	1	0	·	2
Cc1cc(N2CCN(Cc3cn(C)nc3-c3cccc(Cl)c3)CC2)cc(C)n1	1	-21	6	0	1	0
Cc1ccc2nsnc2c1N	0	-24	18*	0	-4	2
SMILES	ABCG2 block	Furin inhibitor	HMGR II inh	ABCB1 block	Rad51 HR inh	PERK inh
CCC(CO)NC1=CC(=O)CCC1 (stereo not given)	3	-13	0	-2	14	0
Cc1cccc(/C=C2/S/C(=N/N=C3\CC4CCC3(C)C4(C)C)NC2=O)c1 (stereo not given)	1	31*	4	1	·	1
CCCCCC(=O)Nc1cccc(C2=NOC3(C2)C[C@H](C(N)=O)N(C(=O)c2ccccc2C(=O)c2ccccc2)C3)c1 (stereo not given in full)	·	-26	·	·	7	·
Cc1cccc(SC2CCN(Cc3nc(CC4CC4)no3)CC2)c1	2	-9	-3	0	·	2
COc1ccc(-n2cc(C#N)c(=O)[nH]c2=O)cc1	5	-18	-1	1	-64	1
Cc1ccnc(N/N=C/c2ccccc2)n1	0	-11	-1	0	2	1
CCOc1ccc(OCC)c(NC(=O)C2CCCN(c3ncccn3)C2)c1 (stereo not given)	7	-22	1	1	·	0
COc1cc(OC)c(OC)cc1CN1CCCC(C(=O)c2sccc2C)C1 (stereo not given)	·	-10	·	·	·	-1
COc1ccc(CCN(C)C(=O)c2ccc(S(=O)(=O)NCc3ccco3)cc2)cc1OC	1	-21	-2	0	8	0
COC(=O)Cc1cc(=O)n2[nH]cnc2n1	0	1	30*	0	-7	0
CCCNCc1cc(OC)c(OCC(=O)NCCc2ccccc2)cc1Br	-1	-20	3	0	·	-1
CCCCCOc1ccc(C2C(C(C)=O)=C(C)Nc3ncnn32)cc1OC (stereo not given)	10	-17	-2	1	·	-1
O=C(NN1C(=O)c2ccccc2NC1c1ccoc1)c1ccccc1 (stereo not given)	1	-26	-1	0	48*	2
O=C(/C=C\Nc1ccc(Cl)cn1)c1ccc(Br)cc1	-1	-21	11*	-1	-6	1
CCCCCCN1C=CC=C/C1=C/C=C(C#N)C#N	5	30*	-1	1	-172	-1
O=C(O)C(Cc1ccccc1)N1C(=O)CCC1=O (stereo not given)	1	-30	7	1	1	0
c1ccc2c(c1)C(=Nn1cnnc1)c1ccccc1-2	5	26*	1	1	4	2
N#Cc1c2n(c3c(N)ncnc13)CCCCC2	·	-10	·	·	-1	0
CCNC(=S)NNC(=O)C1CCCCC1	1	-23	-3	1	1	2.9*
CC1CCN(c2nc3c(cc2C#N)COC(C)(C)C3)CC1	0	-37	9.7*	0	-4	0
CCOC(=O)/C(=N\Nc1cc(Cl)ccc1Cl)N1CCOCC1	1	-28	-1	0	14	0
Cn1c(NC(=O)/C=C\c2ccccc2)cc(=O)n(C)c1=O	3	-10	1	0	12	1
CN(C)S(=O)(=O)c1cccc(NC(=O)CSc2nnnn2-c2ccccc2)c1	·	-7	·	·	-3	-2
Cn1nccc1C(=O)c1ccc(Cl)cc1	5	-24	7	1	·	3.1*
CN(Cc1cccs1)C(=O)c1ccc(S(=O)(=O)NCc2ccco2)cc1	·	-24	·	·	44*	1
CSc1nc(O)c(C2OC(=O)c3ccccc32)c(=O)[nH]1 (stereo not given)	6	-15	-4	0	-7	2.9*
COc1ccc(NC(=O)c2cncc(Br)c2)c(S(=O)(=O)N2CCOCC2)c1	2	-21	11*	0	-5	0
